Assay results taken from ChEMBL document CHEMBL2203099, “Identification of a crucial amino acid in the helix position 6.51 of human tachykinin neurokinin 1 and 3 receptors contributing to the insurmountable mode of antagonism by dual NK₁/NK₃ antagonists” (J Med Chem, 2012).
Where a chain is given by its changes, count along the chain named. Activity calls are given as the source filed them. No cut-off for these calls is given here.

Key:
[1] = target: Substance-P receptor (Homo sapiens, UniProt P25103, F264Y); experiment: Partial noncompetitive inhibition of human F264Y6.51 mutant expressed in HEK293 cells assessed as decrease in SP1-induced [3H]IP accumulation after 20 mins; type: cell-based; conditions: read-out: pA2 (converted)
[2] = target: Neuromedin-K receptor (Homo sapiens, UniProt P29371, H316W); experiment: Displacement of radioligand [3H]osanetant at human NK3 H316W mutant expressed in HEK293 cells; type: cell-based
[3] = test system: HEK293; experiment: Selectivity ratio of Ki for human NK3 Y247F mutant expressed in HEK293 cells to Ki for wild type human NK3 receptor expressed in HEK293 cells; type: cell-based
[4] = test system: T1, Neuromedin-K receptor (Homo sapiens), P29371 [Y315F]; experiment: Antagonist activity at human NK3 Y315F6.51 mutant expressed in HEK293 cells assessed as decrease in [MePhe7]NKB-induced [3H]IP accumulation at 10 nM after 20 mins; type: functional, cell-based
T1 sequence (whole entry): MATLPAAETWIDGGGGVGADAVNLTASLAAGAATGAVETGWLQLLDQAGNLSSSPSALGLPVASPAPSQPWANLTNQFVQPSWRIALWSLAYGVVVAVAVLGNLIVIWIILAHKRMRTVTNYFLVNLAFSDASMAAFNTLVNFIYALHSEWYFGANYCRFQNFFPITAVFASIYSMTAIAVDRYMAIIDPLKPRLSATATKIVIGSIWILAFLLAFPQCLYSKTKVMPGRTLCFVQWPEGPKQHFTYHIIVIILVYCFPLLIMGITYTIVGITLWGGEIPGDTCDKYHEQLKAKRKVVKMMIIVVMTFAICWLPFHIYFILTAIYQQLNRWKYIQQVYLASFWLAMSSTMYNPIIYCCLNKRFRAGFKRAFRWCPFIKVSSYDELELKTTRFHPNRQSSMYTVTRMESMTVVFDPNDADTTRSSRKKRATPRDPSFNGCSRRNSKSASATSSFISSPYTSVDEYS

[5] = test system: HEK293; experiment: Selectivity ratio of Ki for wild type human NK3 receptor expressed in HEK293 cells to Ki for human NK3 Y315F6.51 mutant expressed in HEK293 cells; type: cell-based
[6] = test system: HEK293; experiment: Selectivity ratio of Ki for human NK3 H316F mutant expressed in HEK293 cells to Ki for wild type human NK3 receptor expressed in HEK293 cells; type: cell-based
[7] = target: T2, Substance-P receptor (Homo sapiens, UniProt P25103); experiment: Noncompetitive inhibition of wild type human NK1 receptor expressed in HEK293 cells assessed as decrease in SP1-induced [3H]IP accumulation after 20 mins; type: cell-based
[8] = test system: T3, Neuromedin-K receptor (Homo sapiens), P29371 [H316W]; experiment: Antagonist activity at human NK3 H316W6.52 mutant expressed in HEK293 cells assessed as decrease in [MePhe7]NKB-induced [3H]IP accumulation after 20 mins; type: functional, cell-based
T3 sequence (whole entry): T1 sequence (whole entry) with F315Y, H316W
How it was run: (§1)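 HEK293 cells transiently expressing human NK3 WT or mutant, labeled with myo-[³H]inositol in LiCl buffer. Antagonist preincubated 20 min at 37 °C, then [MePhe⁷]NKB (0.01 nM–1 μM) added for 45 min at 37 °C. [³H]IP read by SPA beads. Schild analysis of EC50 shift and Emax depression across increasing antagonist concentrations gives pA2, slope and mode of antagonism.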

[9] = target: T4, Neuromedin-K receptor (Homo sapiens) (UniProt P29371); experiment: Noncompetitive inhibition at wild type human NK3 expressed in HEK293 cells assessed as decrease in [MePhe7]NKB-induced [3H]IP accumulation after 20 mins; type: cell-based; how it was run: as §1
T4 sequence (whole entry): T1 sequence (whole entry) with F315Y

[10] = test system: HEK293; experiment: Selectivity ratio of Ki for human NK3 Y247W mutant expressed in HEK293 cells to Ki for wild type human NK3 receptor expressed in HEK293 cells; type: cell-based
[11] = target: T2, Substance-P receptor; experiment: Displacement of radioligand [3H]SP from wild type human NK1 receptor expressed in HEK293 cells; type: cell-based
How it was run: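 Membranes from transiently transfected HEK293 cells, 2.5 μg protein/well, in 50 mM HEPES pH 7.4 with 3 mM MnCl2, phosphoramidon, leupeptin and 0.04% BSA. 10 competitor concentrations (0.0003–10 μM), 90 min at rt. Nonspecific binding with 10 μM NK1 antagonist. Filtration, then scintillation counting. Ki by Cheng–Prusoff. Three experiments, each in duplicate.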

[12] = target: T2, Substance-P receptor; experiment: Binding affinity at human NK1 receptor
[13] = target: T5, Neuromedin-K receptor (Homo sapiens, UniProt P29371); experiment: Displacement of [3H]osanetant from wild type human NK3 receptor expressed in HEK293 cells; type: cell-based
T5 sequence (P29371 whole entry): T1 sequence (whole entry) with F315Y

[14] = target: Neuromedin-K receptor (Homo sapiens, UniProt P29371, Y315F); experiment: Displacement of radioligand [3H]osanetant at human NK3 Y315F6.51 mutant expressed in HEK293 cells; type: cell-based

T2 sequence (P25103 whole entry): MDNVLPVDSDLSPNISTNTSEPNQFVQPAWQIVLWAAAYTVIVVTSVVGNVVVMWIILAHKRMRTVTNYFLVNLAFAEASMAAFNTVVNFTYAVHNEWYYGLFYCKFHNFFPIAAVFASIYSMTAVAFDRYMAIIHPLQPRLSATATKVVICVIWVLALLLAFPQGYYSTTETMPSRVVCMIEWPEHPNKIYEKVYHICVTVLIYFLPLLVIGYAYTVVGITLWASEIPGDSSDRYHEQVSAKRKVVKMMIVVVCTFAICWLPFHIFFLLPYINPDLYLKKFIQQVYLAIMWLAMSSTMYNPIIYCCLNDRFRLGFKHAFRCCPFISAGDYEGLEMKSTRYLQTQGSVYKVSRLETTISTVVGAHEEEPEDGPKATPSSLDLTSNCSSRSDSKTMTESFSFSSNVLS
Chain of Neuromedin-K receptor (Homo sapiens, UniProt P29371, H316W) (P29371 whole entry H316W): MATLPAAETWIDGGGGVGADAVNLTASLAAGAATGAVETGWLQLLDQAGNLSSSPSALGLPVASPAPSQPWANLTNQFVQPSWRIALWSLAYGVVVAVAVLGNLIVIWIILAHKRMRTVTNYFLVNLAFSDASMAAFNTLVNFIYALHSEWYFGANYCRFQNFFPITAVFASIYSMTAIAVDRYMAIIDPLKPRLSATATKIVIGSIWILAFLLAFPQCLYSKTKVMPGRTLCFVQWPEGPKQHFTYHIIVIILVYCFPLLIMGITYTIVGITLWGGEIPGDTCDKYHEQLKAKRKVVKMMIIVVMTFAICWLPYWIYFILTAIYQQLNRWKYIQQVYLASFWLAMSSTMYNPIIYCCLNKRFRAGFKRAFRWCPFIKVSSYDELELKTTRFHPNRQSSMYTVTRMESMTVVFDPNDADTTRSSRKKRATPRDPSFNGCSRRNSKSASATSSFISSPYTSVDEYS
Chain of Substance-P receptor (Homo sapiens, UniProt P25103, F264Y) (P25103 whole entry F264Y): as the sequence (P25103 whole entry) above, with F264Y counted along it

Compound `Cc1cc(F)ccc1-c1cc(N2CC[C@H](O)[C@H]2CO)ncc1N(C)C(=O)C(C)(C)c1cc(C(F)(F)F)cc(C(F)(F)F)c1` has a Kb [1] of 28.8 nM, a Ki [2] of 2010 nM and a Ratio Ki [3] of 1.3. The Activity [4] was “Active”, the Ratio Ki [5] was 4.1 and the Ratio Ki [6] was 4.3. The inhibition [7] was “Active”, the Activity [8] was “inactive” and the inhibition [9] was “Active”. For the same compound, the Ratio Ki [10] was 1.2, the Ki [11] was 0.7 nM and the Ki [12] was 0.7 nM. For the same compound, the Ki [13] was 2.9 nM and the Ki [14] was 0.7 nM.
